HKDC1 inh – blocks human hexokinase HKDC1 activity; Q2TB90; recombinant HKDC1, G6PDH/diaphorase resazurin coupled fluorescence; inhibition, % at 20 µM; actives 0.16% (n = 340,000); AID 493160;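 active means inhibition above about 35% when tested at 20 µM, limit read from the data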;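 further: plate controls were DMSO wells with enzyme for no effect and DMSO wells lacking enzyme for full effect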
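Assay system – recombinant HKDC1 (HK5) hexokinase enzyme, produced in-house · Input – HKDC1 at 5 µg/mL · Reagent – glucose plus 1 mM ATP as hexokinase substrates · Timing – 90 min reaction incubation at room temperature, dark · Measured by – G6PDH/diaphorase-coupled fluorescence, 1 mM NADP, 100 µM resazurin, 525/613 nm · Benchmarks – DMSO-enzyme wells negative, buffer-substituted wells positive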
ATG4B inhibitor – blocks human ATG4B protease cleavage of LC3 substrate; Q9Y4P1; ATG4B cleavage of LC3-PLA2, NBD-HPC fluorescence, 1 h; inhibition, % at 8.33 µM; actives 0.51% (n = 340,000); in the data active means inhibition above about 40%
PfG6PD inh – PfG6PD (Plasmodium falciparum) enzyme inhibition | PfGluPho enzyme, NADPH resazurin-diaphorase fluorescence | inhibition, % at 20 µM | actives 0.78% (n = 350,000);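 active means inhibition reaching at least a set limit at 20 µM in the primary screen, cut at about 59% in these data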;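 further: 0% = DMSO wells with substrate and 100% = DMSO wells lacking glucose-6-phosphate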
PKA-R1A activ – activators of PKA-R1A complex; P00514+P68181; activation, % at 11.4 µM; PKA-R1A dissociation, Cy5-IP20 fluorescence polarization; scaled: DMSO 0%, 113 µM cGMP 100%; actives 0.083% (n = 340,000);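 active means percent activation above the mean of all tested compounds plus 3 SD, cut at about 19% in these data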;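 further: higher means more PKAc released from R1A so a rise in polarization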
T cell modulator – T cell immune modulation candidate; 2C CD8+ T cell-vesicle binding, flow cytometry; active compounds read low; actives 0.068% (n = 330,000); AID 2052; response (vesicle binding), % at 7 µM;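 active means response, share of CD8 T cells binding vesicles, and their 90th percentile fluorescence all below set limits, cut at about 80% in these data, passing the limit was not always enough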;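 further: values below 100% mean blocked vesicle binding to the CD8+ T cells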
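Material: murine 2C transgenic CD8+ T lymphocytes / Also added: QL9-peptide-loaded Drosophila micro-vesicles bearing Ld, ICAM-1 and B7-1 / Schedule: binding step 1.5 h, 37 °C, antibody labelling 20 min, ice / Signal: flow cytometry, PE anti-B7-1 (FL2) versus Alexa647 anti-CD8 (FL8), PFA-fixed / Evaluation: percent CD8+ FL2 mean versus row control / Benchmarks: naked versus QL9-loaded vesicles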
PKA-R2B act – PKA-R2B complex activation. P22694+P31323. activation, % at 11.4 µM. PKA-R2B holoenzyme dissociation, Cy5-IP20 fluorescence polarization; R2B truncated from residue 108, S112A mutant; 0% DMSO only, 100% 113 µM cGMP. actives 0.079% (n = 340,000);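 active means activation above a cutoff set at the mean over all compounds plus 3 SD, cut at about 18% in these data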;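 further: higher means more holoenzyme dissociation and a rise in polarization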
PfGluPho conf – confirmation of Plasmodium falciparum G6PD inhibitors; shares compounds with PfG6PD inh; recombinant PfGluPho, NADPH-diaphorase-resazurin fluorescence; inhibition, % at 20 µM; actives 34% (n = 2,400); AID 504753;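 active means inhibition of at least 50% at 20 µM in any single replicate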;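 further: 0% = DMSO with substrate and 100% = DMSO lacking glucose-6-phosphate substrate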
Diaph ctr 10uM – counter-screen for P. falciparum G6PD inhibitors: diaphorase inhibitors, oxidizers; shares compounds with PfG6PD inh; diaphorase-coupled resazurin reduction, fluorescence, NADPH 10 uM; inhibition, % at 20 µM; actives 39% (n = 820);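 active means average inhibition reaching 50% or more with the compound at 20 µM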;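 further: resorufin red fluorescence formed as diaphorase reduces resazurin using NADPH; 0% = DMSO with enzyme and 100% = DMSO without enzyme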
Diaphorase 30uM – diaphorase inhibition or oxidation at 30 uM NADPH; shares compounds with PfG6PD inh; Diaphorase/resazurin coupled assay, resorufin fluorescence; inhibition, % at 20 µM; actives 29% (n = 820); AID 504863;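 active means inhibition averaging 50% or more, tested at 20 µM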;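 further: 0% = DMSO with enzyme and 100% = DMSO wells lacking diaphorase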
An asterisk follows results filed as active; i = inactive; . = no result shown. An excerpt weighted towards active compounds, which were near 1.6% of everything screened.

SMILES	HKDC1 inh	ATG4B inhibitor	PfG6PD inh	PKA-R1A activ	T cell modulator	PKA-R2B act	PfGluPho conf	Diaph ctr 10uM	Diaphorase 30uM
CN(NS(=O)(=O)c1ccc([N+](=O)[O-])cc1)c1ccccc1	.	.	82*	12	.	3	55*	91*	85*
FC(F)Sc1ccc(N=C2NN=C(c3ccc4c(c3)OCCO4)CS2)cc1	-101	-30	16	1	480	9	.	.	.
Cc1ccc(-n2c(N)c(C(=O)Nc3ccccc3F)sc2=S)cc1C	-3	27	70*	-6	131	3	-3	.	.
Cc1ccc(S(=O)(=O)Nc2ccc(Br)cc2C(NCC(=O)O)c2ccccc2)cc1 (stereo not drawn)	1	2	-32	-20	567	-20	.	.	.
O=C(NCc1ccco1)c1cccnc1-c1nc2ccccc2s1	8	-7	60*	-3	400	3	25	.	.
CCOc1ccc(CCNC(=O)COC(=O)c2cccnc2SC)cc1OCC	0	-10	10	-6	228	-12	.	.	.
COc1ccc(O)c(-c2cc(-c3ccccc3[N+](=O)[O-])[nH]n2)c1	0	19	-9	-4	312	-8	.	.	.
CC1(C)Cc2c(cnn2-c2ccccc2)C(=O)/C1=N\NC(=O)c1ccccc1N	1	-7	-2	-10	209	-10	.	.	.
CC(=O)N1CCN(c2ccc(C(N)=O)cc2[N+](=O)[O-])CC1	2	-22	-11	-3	307	-8	.	.	.
COc1ccc(C(=O)N2C=Cc3ccccc3C2C(N)=O)cc1 (stereo not drawn)	.	.	-9	6	.	1	.	.	.
CCOc1ccc(C(=S)NC2CCCCC2)cc1OCC	-6	11	65*	-5	348	-7	23	.	.
Nn1c(SCC(=O)Nc2cccnc2Cl)nnc1-c1ccccc1	4	-4	62*	11	508	-14	50*	0	5
COc1ccc(Cl)cc1NC(=O)CN(C(=O)c1ccco1)C1CCCCC1	-1	-5	63*	-7	240	-4	31	.	.
COc1cc(N)c2ncsc2c1	13	5	69*	-5	.	-7	72*	-11	-11
CC(=O)c1cccc(NC(=O)c2ccc(-c3ccccc3[N+](=O)[O-])o2)c1	7	-25	61*	2	211	10	22	.	.
CCCNS(=O)(=O)c1cccc(C(=O)NNC(=O)c2cc(C)oc2C)c1	0	-8	-14	0	236	-1	.	.	.
CCC(=O)NC1=C(Cl)C(=O)C(NC(=O)CC)=C(Cl)C1=O	23	1	114*	0	.	-8	114*	98*	97*
C/C(Cn1nnc([N+](=O)[O-])n1)=N\NC(=O)c1ccccc1	9	0	63*	-11	278	-4	60*	11	14
COc1ccc(/C=N/Nc2nnc(C)n2N)cc1OC(C)=O	0	-2	55	0	91	1	.	.	.
Cc1cnc(CNC(=O)C2CCC(=O)N(CCc3cccc(F)c3)C2)[nH]1 (stereo not drawn)	-8	0	1	-2	265	-4	.	.	.
O=C(c1ccccc1)c1c[nH]c(C(=O)NNc2ccccc2)c1	-4	3	69*	-2	357	-1	14	.	.
COc1ccc(N)c2c1C(=O)c1ccccc1C2=O	-2	8	-3	-17	227	4	.	.	.
CCOc1cc(C(=O)OCC(=O)Nc2cccc(S(=O)(=O)NC3=NCCCCC3)c2)cc(OCC)c1OCC	-1	-11	-2	-21	188	1	.	.	.
O=C(Nc1cc(S(=O)(=O)N2CCOCC2)ccc1N1CCCC1)c1ccccc1F	.	.	0	-6	.	-1	.	.	.
